Bioassay records as filed in PubChem.
An excerpt weighted towards active compounds, which were near 7.1% of everything screened.
HUVEC prolif 384: blocks proliferation of human endothelial cells; HUVEC proliferation, CellTiter-Glo luminescence, 72 h; stronger effect = lower value; AID 648; 1.1% of 86,000 active; viability, % at 10 µM (by protocol);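 active means viability at or below 30%; inactive means viability above 30%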;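 further: 100% = median luminescence of DMSO-only cell control wells on each plate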
Fibroblast inh: blocks proliferation of human lung fibroblasts; LL 47 human lung fibroblast viability, ATP luminescence; stronger effect = lower value; viability, % at 10 µM; 1.1% of 85,000 active; AID 719;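 active means viability at or below 50% in the single dose screen; inactive means viability above 50%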;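 further: compound exposure lasted 72 h before the ATP readout; 100% = median luminescence of untreated cell-only wells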
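Test system: LL 47 human lung fibroblasts; Quantity: 1,150 cells/well; Buffer or medium: IMEM plus 15% FBS; Dosing: tenfold compound dosing solution, DMSO at 0.1%; Timing: overnight cell rest, 72 h compound treatment at 37 °C; Detection: ATP-based CellTiter-Glo luminescent readout; Read-out basis: viability percentage against median untreated-cell control; Controls: cell-only wells, no compound.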
Cav3 T inh: inhibitors of human Cav3.2 T-type calcium channel | O95180 | Cav3.2-expressing cells, Fluo-4 calcium fluorescence FDSS; stronger effect = lower value | B-score at 10 µM | 4% of 100,000 active;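 active means single-dose well whose peak fluorescence ratio is a statistical outlier from its plate by either plate-standardised score or position-corrected B-score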
bCat KO growth: beta-catenin-lacking colon tumor cell growth suppression; 1.5% of 140,000 active; viability, % at 10 µM; HCT116 beta-catenin knockout viability, CellTiter-Glo, 60 h; stronger effect = lower value;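 active means viability at or under a set limit, the compound median less 4 SD, cut at about 6% in these data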;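 further: 0% = Hyamine 1622 control at 20 µM and 100% = untreated cell control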
HCT116 PTEN-null: suppresses growth of cells with PTEN deletion | 1.2% of 140,000 active | AID 827 | viability, % at 10 µM | HCT116 PTEN-null viability, CellTiter-Glo, 60 h; stronger effect = lower value;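 active means viability at or below a set limit, 4 SD under the median of all tested compounds, cut at about 3.7% in these data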;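 further: PTEN knockout HCT116 line with beta catenin targeted HCT116 as companion control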
H69AR growth 86K: blocks growth of human H69AR lung tumor cells; H69AR lung tumor viability, ATP luminescence, 72 h; stronger effect = lower value; viability, % at 10 µM; 6% of 85,000 active;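 active means viability at or below 40%; inactive means viability above 40%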;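 further: multidrug resistant small cell line overexpressing MRP-1 efflux transporter; 100% = mean luminescence of untreated control wells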
Numbers without * were called inactive; . = no result shown.

SMILES	HUVEC prolif 384	Fibroblast inh	Cav3 T inh	bCat KO growth	HCT116 PTEN-null	H69AR growth 86K
COc1ccc(C2Oc3ccccc3C3=C2C(c2cccs2)n2ncnc2N3)cc1 (stereo not drawn)	58	46*	-7.1*	40	22	18*
Cc1noc(C)c1C(=O)NCCc1ccccc1	90	91	1.5	114	105	85
Cc1ccc2oc(-c3cccc(NC(=O)/C=C/c4cccc([N+](=O)[O-])c4)c3C)nc2c1	.	.	.	61	65	.
O=C(NC1CC1)c1ccc2c(c1)C1C3CCC(C3)C1C(c1ccccc1)N2 (stereo not drawn)	.	.	.	81	70	.
Cc1ccc(C2=NC3(CCCCC3)N=C2SCC(=O)Nc2ccc3c(c2)OCCO3)cc1	.	.	.	57	58	.
COc1ccc(C(C(=O)NC2CCCC2)N(C(=O)c2ccoc2C)c2ccc(C)c(C)c2)cc1 (stereo not drawn)	.	.	.	66	66	.
CCn1cc(C(=O)NCc2ccccc2)c(=O)c2cc(F)c(N3CCN(C(=O)c4ccco4)CC3)cc21	63	93	2.2	58	44	12*
CC1CCc2sc(C(=O)OCC(=O)NCc3ccc(F)cc3)cc2C1 (stereo not drawn)	.	.	.	26	20	.
Cc1nn(-c2ccc(F)cc2)c(Cl)c1/C=C1\C(=O)Nc2ccccc21	.	.	.	19	21	.
COC(=O)c1c(NC(=O)CN2CCC3(O)CCCCC3C2c2ccc(OC)cc2OC)sc(C)c1C (stereo not drawn)	.	.	.	58	55	.
Clc1ccc(-c2noc(CSc3nnc(Cc4cccs4)n3-c3ccccc3)n2)cc1	70	91	-5.7*	68	69	68
CCCCN1CC(C(=O)NCc2ccc(C)cc2)CC1=O (stereo not drawn)	94	97	0.58	94	108	108
Clc1ccc(OCCSCc2nc3ccccc3[nH]2)cc1	.	.	-8.3*	63	76	.
Cc1cc(Cl)ccc1NC(=O)CN1CCC(C(O)(c2ccccc2)c2ccccc2)CC1	.	.	-4.3*	43	61	.
O=C(CN1CCN(CC(=O)Nc2ccc(OCc3ccccc3)cc2)CC1)Nc1ccc(F)cc1	.	.	-0.64	.	.	.
CN(C)S(=O)(=O)c1ccc(Cl)c(NC(=O)COC(=O)C2CSC3(C)CCC(=O)N23)c1 (stereo not drawn)	.	.	.	114	95	.
O=c1c2ccccc2nnn1CSc1nnc(COc2ccc(Cl)cc2)n1Cc1ccco1	76	86	-0.81	91	65	71
CCCCCN(CCCCC)C(=O)C(CCC(=O)O)NC(=O)c1ccc(Cl)c(Cl)c1 (stereo not drawn)	.	.	-8.5*	.	.	.
Cc1ccc(CN2CCN(/N=C/c3sccc3C)CC2)c(C)c1	.	.	.	89	92	.
Cc1ccc(OCCN2CCN(c3ncnc4sc(C)c(C)c34)CC2)cc1	46	97	-3.6*	10	13	80
O=C(Nc1nnc(-c2ccc(Cl)cc2)o1)c1nc2ccccc2s1	38	95	-0.3	78	70	17*
Cn1c(=O)c2c3c(sc2n2c(SCC(N)=O)nnc12)CC(C(C)(C)C)CC3 (stereo not drawn)	73	89	4.2*	1.4*	5	66
COc1cccc(NC(=O)C2CCN(Cc3cnn(-c4ccccc4)c3-n3cccc3)CC2)c1	68	93	-10*	51	52	58
COc1ccc(C2CN=NC23CCCc2ccccc2C3=O)cc1 (stereo not drawn)	.	.	-4.2*	30	31	.
Clc1cccc(N/N=C/c2ccc(N3CCOCC3)s2)c1	.	.	.	86	89	.
SMILES	HUVEC prolif 384	Fibroblast inh	Cav3 T inh	bCat KO growth	HCT116 PTEN-null	H69AR growth 86K
CC(CCc1ccccc1)NC(=O)N1CCOCC1 (stereo not drawn)	.	.	.	97	104	.
CC(C)(C)[C@H]1C=C(C(=O)NCc2ccccc2)O[C@@H](OCCCCO)C1	.	.	0.7	.	.	.
COc1cc2c(cc1NC(=O)CN1CCN(S(=O)(=O)c3ccccc3F)CC1)oc1ccccc12	40	67	-0.31	78	75	40*
C#CC(=O)N(c1ccc(OC)c(OC)c1)C(C(=O)NC1CCCC1)c1cccs1 (stereo not drawn)	.	.	0.93	1.3*	1.7*	.
COC(=O)c1ccccc1Sc1c(/C=N/OC(=O)c2ccccc2)c(C(F)(F)F)nn1C	76	111	-0.58	75	81	55
CC(C)CCNC(=O)C12CN(Cc3ccccc3)CC1C(c1cccc([N+](=O)[O-])c1)=NO2 (stereo not drawn)	.	.	-4.7*	57	51	.
Cc1ccc2c(c1)C(=O)CC1(CCCC1)O2	.	.	0.49	.	.	.
CC(C)CCn1c(Oc2ccccc2Cl)nc2c1c(=O)n(C)c(=O)n2C	82	89	-4.9*	70	76	67
NC(=O)c1cc(Br)cc2c3c([nH]c12)CCCC3	42	87	-0.41	51	45	18*
COc1ccccc1N1CCN(C(=O)c2ccc3nc(-c4ccco4)c(-c4ccco4)nc3c2)CC1	90	105	-6.2*	79	77	94
CCC1(c2ccccc2)NC(=O)N(Cc2ccc(C(=O)OC)cc2)C1=O (stereo not drawn)	.	.	.	84	84	.
Clc1ccc(CNc2nc(CN3CCOCC3)nc3scc(-c4ccccc4)c23)cc1	.	.	.	69	72	.
CCOc1cc(/C=C\c2[nH]c(=O)[nH]c(=O)c2[N+](=O)[O-])ccc1OC(C)CC (stereo not drawn)	15*	92	-0.33	14	21	98
O=C(CSc1ncc(-c2ccc(F)cc2)[nH]1)Nc1cccc(O)c1	87	104	-1.7	78	87	80
Cc1nc2cc(CC(=O)O)ccc2o1	.	.	0.83	94	83	.
COc1cc(-c2nnc(-c3ccc(N4CCOCC4)cc3)o2)cc(OC)c1OC	84	95	-0.0011	74	76	17*
COc1cccc(NC(=O)c2cc(OC)c(OC)c(OC)c2Br)c1	.	.	.	96	90	.
O=C(NCCCn1ccnc1)c1nn2c(C(F)(F)F)cc(-c3ccc(Br)cc3)nc2c1Cl	.	.	.	23	47	.
CCOc1ccc(NC(=NCc2ccc3c(c2)OCO3)SC2CC(=O)N(c3ccccc3)C2=O)cc1 (stereo not drawn)	53	83	-0.4	70	69	35*
Cc1ccc(-c2nc3cccnc3o2)cc1NC(=O)COc1ccc(C(C)(C)C)cc1	18*	82	-0.79	67	58	44
CCN(CC)c1ccc2c(c1)oc(=O)c1c(Cl)cc(=O)oc12	38	11*	-0.8	3.0*	2.0*	1.9*
C=CCNC(=O)c1ccc2c(c1)S(=O)(=O)c1ccccc1C2=O	.	.	0.11	.	.	.
COC(=O)c1ccc(Oc2coc3cc(OCc4ccc([N+](=O)[O-])cc4)ccc3c2=O)cc1	.	.	.	78	79	.
